Measurements from different studies.
Protocols differ between the studies behind these lines.
Read-out: metabolic stability
Host: rat

`COc1cc(-c2cc(C(C)=O)n3ccccc23)c(OC)cc1Cn1ccnc1` has a half-life of 94.3 min (liver microsomes; 1 µM, pH 7.4).
The half-life of `N#Cc1ccc(C[C@H](Nc2ncc(-c3ccc(F)cc3)o2)C(=O)N2CCc3ccccc32)cc1` is reported as 43 min (liver microsomes; 10 µM, pH 7.4).
`NCc1ccc(-c2nn(Cc3ccccc3)c3ccccc23)o1` has a half-life of 85 min (liver microsomes).
`Cc1[nH]c(C)c(S(=O)(=O)Nc2ccc(C(F)(F)F)c(Cl)c2Cl)c1C(=O)N1CCC(F)(F)C1` gave a half-life of 32 min (liver microsomes).
The half-life of `O=C(Nc1ccc(OC(F)(F)Cl)cc1)c1cnc(N2CC[C@@H](O)C2)c(-c2ccn[nH]2)c1` is reported as 179 min (liver microsomes; 1 µM, pH 7.4).
With `N#Cc1ccc(C[C@H](Nc2nnc(-c3ccc(Br)cc3)s2)C(=O)N2CCc3ccccc32)cc1` the half-life was 15 min (liver microsomes; 10 µM, pH 7.4).
The half-life of `COc1cnccc1Cn1nc(-c2ccc(CO)o2)c2ccccc21` is reported as 7 min (liver microsomes; 1 µM, pH 7.4).
The half-life of `N#Cc1ccc(C[C@H](Nc2c(Nc3ccc(Br)cc3)c(=O)c2=O)C(=O)N2CCc3ccccc32)cc1` is reported as 38 min (liver microsomes; 10 µM, pH 7.4).
`NCc1ccc(-c2nn(Cc3ccncc3)c3ccccc23)o1` has a half-life of roughly 17 min (liver microsomes; 1 µM, pH 7.4).
For `C=CCn1c(=O)c2cnc(Nc3ccc(N4CCN(C)CC4)cc3)nc2n1-c1ccc2c(n1)[C@@](O)(CC)CC2`, the half-life was 175 min (hepatocytes).
With `N#Cc1ccc(C[C@H](Nc2nnc(-c3ccc(Br)cc3)o2)C(=O)N2CCc3ccccc32)cc1` the half-life was 27 min (liver microsomes; 10 µM, pH 7.4).
The half-life of `OCc1ccc(-c2nn(Cc3ccncc3)c3ccccc23)o1` is reported as 12 min (liver microsomes; 1 µM, pH 7.4).
The half-life of `O=C1CCC(N2Cc3cc(C4CCN(Cc5ccccc5)CC4)ccc3C2=O)C(=O)N1` (stereo not shown) is reported as greater than 60 min (liver microsomes; 1 µM).
